Results from ChEMBL document CHEMBL3739382 (Eur J Med Chem, 2015).

Key:
[1] = biological target: T1, Tyrosinase (Mus musculus) (UniProt P11344); test: Inhibition of tyrosinase in mouse B16F10 cells assessed as remaining melanin production at 20 uM relative to control; conditions: B16-F10
T1 sequence (whole entry): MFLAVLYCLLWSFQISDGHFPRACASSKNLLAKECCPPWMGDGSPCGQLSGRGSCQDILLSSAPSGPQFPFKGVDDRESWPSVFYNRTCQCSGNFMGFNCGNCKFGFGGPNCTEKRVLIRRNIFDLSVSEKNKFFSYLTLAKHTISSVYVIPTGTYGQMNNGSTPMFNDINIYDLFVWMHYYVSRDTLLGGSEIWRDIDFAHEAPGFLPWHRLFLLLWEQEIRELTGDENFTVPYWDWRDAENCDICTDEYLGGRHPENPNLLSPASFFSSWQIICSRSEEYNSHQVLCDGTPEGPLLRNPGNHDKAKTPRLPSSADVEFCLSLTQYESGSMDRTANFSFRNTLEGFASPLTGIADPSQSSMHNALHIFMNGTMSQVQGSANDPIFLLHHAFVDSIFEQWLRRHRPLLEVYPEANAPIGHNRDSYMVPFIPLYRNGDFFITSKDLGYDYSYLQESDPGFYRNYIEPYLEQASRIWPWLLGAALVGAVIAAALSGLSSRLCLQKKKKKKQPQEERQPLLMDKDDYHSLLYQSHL

[2] = Cytotoxicity against mouse B16F10 cells assessed as cell survival at 50 uM after 48 hrs by MTT assay; format: cell-based, B16-F10; conditions: read-out: Survival
[3] = biological target: T2, Tyrosinase (Agaricus bisporus) (UniProt O42713); test: Binding affinity to mushroom tyrosinase assessed as fluorescence quenching
T2 sequence (whole entry): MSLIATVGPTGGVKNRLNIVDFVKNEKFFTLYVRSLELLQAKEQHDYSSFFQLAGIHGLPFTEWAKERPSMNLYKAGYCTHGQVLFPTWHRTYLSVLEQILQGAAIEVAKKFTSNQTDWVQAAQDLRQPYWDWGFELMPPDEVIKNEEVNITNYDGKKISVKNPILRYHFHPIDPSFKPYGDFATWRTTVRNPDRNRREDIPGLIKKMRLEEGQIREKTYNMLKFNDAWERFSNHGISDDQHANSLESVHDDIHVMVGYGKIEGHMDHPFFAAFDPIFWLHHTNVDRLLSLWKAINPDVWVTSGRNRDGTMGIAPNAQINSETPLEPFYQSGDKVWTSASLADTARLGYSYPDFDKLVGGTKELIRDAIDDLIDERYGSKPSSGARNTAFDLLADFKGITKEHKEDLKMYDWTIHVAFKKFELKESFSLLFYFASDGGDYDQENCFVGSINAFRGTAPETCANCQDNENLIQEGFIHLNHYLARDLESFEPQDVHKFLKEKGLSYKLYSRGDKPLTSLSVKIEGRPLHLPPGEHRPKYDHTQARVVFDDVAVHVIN

[4] = biological target: T1, Tyrosinase (Mus musculus); test: Inhibition of tyrosinase in mouse B16F10 cells assessed as remaining melanin production at 50 uM relative to control; conditions: B16-F10
[5] = biological target: T1, Tyrosinase (Mus musculus); test: Inhibition of tyrosinase in mouse B16F10 cell lysates using DOPA as substrate relative to control; format: cell-free; design: concentration or dose not given beside the values; conditions: B16-F10, concentration not given here
Tyrosinase [6] = biological target: T3, Tyrosinase (Agaricus bisporus, UniProt O42713); test: Inhibition of mushroom tyrosinase using L-tyrosine as substrate
T3 sequence (O42713 whole entry): T2 sequence (whole entry)

[7] = biological target: T1, Tyrosinase (Mus musculus); test: Inhibition of tyrosinase in mouse B16F10 cells assessed as remaining melanin production at 10 uM relative to control; conditions: B16-F10
Tyrosinase [8] = biological target: T3, Tyrosinase; test: Competitive inhibition of mushroom tyrosinase using L-tyrosine as substrate by Lineweaver-Burk plots analysis
In short: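 Global nonlinear Michaelis–Menten fitting over four inhibition models gave Vmax, Km, Kic and Kiu, with the model chosen by minimal χ2.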

[9] = biological target: T2, Tyrosinase (Agaricus bisporus); test: Non-competitive inhibition of mushroom tyrosinase using L-tyrosine as substrate by Lineweaver-Burk plots analysis
In short: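 Absorbance at 475 nm read at 30 °C in PBS with 5% DMSO. Global nonlinear Michaelis–Menten fitting over four inhibition models gave Vmax, Km, Kic and Kiu, with the model chosen by minimal χ2.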

SMILES: NNC(=O)c1ccncc1 [ISONIAZID]
- residual activity [1]: 100%
- viability at 48 h, 50 µM [2]: 103%
- KSV [3]: 1.7 ×10³ /M
- residual activity [4]: 102%
- inhibition [5]: 97%
- IC50 (Tyrosinase [6]): > 1000 µM
- residual activity [7]: 104%

SMILES: CC(=S)Nc1ccccc1
- Ki (Tyrosinase [8]): 1.2 µM
- residual activity [1]: 75%
- viability at 48 h, 50 µM [2]: 116%
- KSV [3]: 8.3 ×10³ /M
- residual activity [4]: 57%
- inhibition [5]: 42%
- IC50 (Tyrosinase [6]): 4.1 µM
- residual activity [7]: 91%

SMILES: NC(=S)c1cccnc1
- Kic [9]: 4.3 µM
- residual activity [1]: 104%
- viability at 48 h, 50 µM [2]: 108%
- KSV [3]: 8.5 ×10³ /M
- residual activity [4]: 106%
- inhibition [5]: 83%
- IC50 (Tyrosinase [6]): 7.5 µM
- residual activity [7]: 109%

SMILES: CCc1cc(C(N)=S)ccn1 [ETHIONAMIDE]
- Kic [9]: 1.9 µM
- residual activity [1]: 104%
- viability at 48 h, 50 µM [2]: 106%
- KSV [3]: 9.5 ×10³ /M
- residual activity [4]: 104%
- inhibition [5]: 88%
- IC50 (Tyrosinase [6]): 4 µM
- residual activity [7]: 107%

SMILES: NC(=S)Nc1ccccc1 [PHENYLTHIOUREA]
- residual activity [1]: 55%
- viability at 48 h, 50 µM [2]: 106%
- KSV [3]: 2.4 ×10³ /M
- residual activity [4]: 54%
- inhibition [5]: 27%
- residual activity [7]: 63%

SMILES: NC(=S)c1ccccn1
- Kic [9]: 2.7 µM
- residual activity [1]: 80%
- viability at 48 h, 50 µM [2]: 105%
- KSV [3]: 9 ×10³ /M
- residual activity [4]: 56%
- inhibition [5]: 78%
- IC50 (Tyrosinase [6]): 14.4 µM
- residual activity [7]: 98%

SMILES: NC(=S)c1ccccc1
- Kic [9]: 0.7 µM
- residual activity [1]: 93%
- viability at 48 h, 50 µM [2]: 117%
- KSV [3]: 9.2 ×10³ /M
- residual activity [4]: 63%
- inhibition [5]: 72%
- IC50 (Tyrosinase [6]): 2.8 µM
- residual activity [7]: 103%

SMILES: NC(=S)c1ccncc1
- Kic [9]: 22.3 µM
- residual activity [1]: 103%
- viability at 48 h, 50 µM [2]: 110%
- KSV [3]: 7.5 ×10³ /M
- residual activity [4]: 104%
- inhibition [5]: 93%
- IC50 (Tyrosinase [6]): 43.8 µM
- residual activity [7]: 106%

SMILES: CC(=O)Nc1ccccc1 [ACETANILIDE]
- residual activity [1]: 103%
- viability at 48 h, 50 µM [2]: 116%
- KSV [3]: 1 ×10³ /M
- residual activity [4]: 102%
- inhibition [5]: 99%
- IC50 (Tyrosinase [6]): > 1000 µM
- residual activity [7]: 105%

SMILES: CCCc1cc(C(N)=S)ccn1 [PROTIONAMIDE]
- Kic [9]: 2.4 µM
- residual activity [1]: 103%
- viability at 48 h, 50 µM [2]: 121%
- KSV [3]: 10.2 ×10³ /M
- residual activity [4]: 100%
- inhibition [5]: 84%
- IC50 (Tyrosinase [6]): 4.5 µM
- residual activity [7]: 105%
